The values that follow come from PubChem BioAssay AID651999 (Sanford-Burnham Center for Chemical Genomics, 2013).

The structures appear in SMILES notation. In all, about 360,000 compounds went through this assay and about 1,400 (0.39%) were called active. The entries come from a sample that favours actives as a whole. A number with no mark means an inactive call.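 The calls were made as follows: active = pattern-corrected inhibition above about 35%, with an unprinted fluorescence ratio check between 0.5 and 1.5 (limit read from the data, passing the limit was not always enough); inactive = the rest.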

COP9 signalosome complex subunit 5 (Homo sapiens), sequence (Q92905 whole entry, looked up, one chain of several): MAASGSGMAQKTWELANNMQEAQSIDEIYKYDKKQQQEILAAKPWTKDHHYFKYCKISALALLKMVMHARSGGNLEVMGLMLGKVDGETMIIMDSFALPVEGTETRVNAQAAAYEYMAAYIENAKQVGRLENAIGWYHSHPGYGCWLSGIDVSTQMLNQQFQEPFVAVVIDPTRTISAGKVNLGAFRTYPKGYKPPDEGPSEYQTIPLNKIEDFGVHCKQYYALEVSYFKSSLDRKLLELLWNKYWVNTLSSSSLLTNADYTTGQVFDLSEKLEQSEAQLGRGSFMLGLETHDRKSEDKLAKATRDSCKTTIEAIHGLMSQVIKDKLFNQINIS

The assay has as its target COP9 signalosome complex subunit 5 (Homo sapiens) (UniProt Q92905). The assay can be described thus: CSN5 deneddylase inhibitors on cullin-RING ligase – biochemical, fluorescence polarization, uHTS, primary screen (AID 651999).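 Also: 0% = enzyme with substrate and 100% = substrate without enzyme.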 Particulars: Purified CSN, SCF-Nedd8-OG deneddylation, at 12.5 µM, hits give high values. Put shortly:
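Assay system: purified human Csn5 enzyme expressed in HEK293T cells; Input: 0.24 nM Csn5 enzyme, final concentration; Reagent: 10 nM SCFSkp2-Nedd8OG; Compound dosing: 12.5 µM single point; Times: reaction 90 min, room temperature; Technique: fluorescence polarization readout.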
Background: In fluorescence polarisation assays a small probe gives low polarisation when free and higher when bound to something large.
As usually defined, the inhibition is the drop in the measured response relative to a control, in per cent. For the molecule `O=C1CC(=O)N(Cc2ccccc2)C(=O)N1CCCCCCN1C(=O)CC(=O)N(Cc2ccccc2)C1=O`, the inhibition is 81.1% (active).
As for `CC(=O)Nc1ccccc1C(=O)OCC(=O)c1cccc2ccccc12`, the inhibition was -2.94%.
Consider `COc1ccc(NC(=O)N2Cc3ccccc3-n3nncc3C2)cc1`, for which the inhibition was 1.89%.
As to `O=C(CN1CCCC1=O)NCCc1ccccc1`, the inhibition was -4.34%.
With `COc1ccc(N2C(=O)/C(=C/c3ccco3)C(=O)NC2=S)cc1` the figure was 39.6% (active).
Turning to `CC(C)(C)c1ccc(CN2C(=O)CN=C(c3ccccc3)c3ccccc32)cc1`, the inhibition was -0.66%.
With `C=CC12CN(C)[C@@H]3C4CO[C@H](C[C@H]41)[C@]1(C(=O)Nc4ccccc41)[C@@H]32` (stereo not given in full) the figure was 6.32%.
The value for `Cn1c(O)c(C=NCCN2CCNCC2)c(=O)n(C)c1=O` was 2.48%.
Consider `CCNc1nc2[nH]c(=O)c3c(c2s1)OC(N)=C(C#N)C3c1cccs1` (stereo not given), for which the inhibition is 7.11%.
The value for `O=C1N=c2ccccc2=C/C1=C\c1c(O)[nH]c(=S)[nH]c1=O` was 3.94%; that for `CCN1CCN(c2nc3c(c(=O)[nH]2)CCC3)CC1` was 2.3%.
The value for `CCOCCc1c(O)[nH]c(=S)[nH]c1=O` was -1.36%.
As for `Cc1cccc(-n2c(O)c(/C=N/N3CCOCC3)c(=O)[nH]c2=S)c1`, the inhibition is -0.17%.
Take `COc1ccccc1N=Nc1c(O)[nH]c(=S)[nH]c1=O`: the inhibition was 64.6% (active).
For `COC(=O)C1=C(c2cc3ccccc3s2)C[C@@H]2CC[C@H]1N2C(=O)NC(C)C`, the inhibition was 4.07%.
